Each structure is given as a SMILES string.

Drawing on ChEMBL document CHEMBL1125217, “2-Pyridinone derivatives: a new class of nonnucleoside, HIV-1-specific reverse transcriptase inhibitors” (J Med Chem, 1991), this text covers IC50 and IC95 for 17 compounds.

Assay [1] has as its target Human immunodeficiency virus type 1 reverse transcriptase (Human immunodeficiency virus 1, UniProt Q72547). Description: Inhibitory activity against HIV-1 reverse transcriptase (RT).
Assay [2] deals with MT4. As to the kind of experiment: Concentration which inhibited >95% spread of HIV-1 strain IIIb infection in susceptible MT-4 cell culture. It is filed as functional. To be noted: Homo sapiens, read-out: CIC95. The gist of the method:
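MT-4 human T-lymphoid cells in RPMI 1640 with 10% heat-inactivated FBS were infected en masse with HIV-1 IIIb (multiplicity 0.01) for 24 h. They were then washed and plated with serial 2-fold inhibitor dilutions for 3 more days. Spread was measured by p24 core antigen ELISA. CIC95 is the concentration blocking >95% of spread.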

Assay [3] deals with H9. Description: Concentration which inhibited >95% spread of HIV-1 strain IIIb infection in susceptible H-9 cell culture. The note with it: Homo sapiens, read-out: CIC95. It is filed as functional. In short, it runs like this:
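H9 human T-lymphoid cells in RPMI 1640 with 10% heat-inactivated FBS were pre-incubated one day with serial 2-fold inhibitor dilutions, then infected with HIV-1 IIIb at low multiplicity (<0.001). Inhibitor was kept present for 13-14 days. Spread was measured by p24 core antigen ELISA of supernatants. CIC95 is the concentration blocking >95% of spread.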

In assay [1], `CCc1cc(CCc2nc3ccccc3s2)c(O)nc1C` returned an IC50 of 370 nM.

Regarding `CCc1cc(CCc2cc3ccccc3o2)c(O)nc1C`, in assay [1], the IC50 came to 77 nM.

On to `Cc1ccnc2c1NC(=O)c1cccnc1N2C1CC1` [NEVIRAPINE], for which the IC95 in assay [2] was 100 nM.

For `CCc1cc(CCN2C(=O)c3ccccc3C2=O)c(O)nc1C`, in assay [3], the IC95 was 40000 nM. Besides, the IC50 in assay [1] is 3700 nM.

In assay [1], `CCc1cc(CCc2nc3c(C)ccc(C)c3o2)c(=O)[nH]c1C` registered an IC50 of 23 nM.

Turning to `CCc1cc(NCc2nc3cccc(C)c3o2)c(O)nc1C`, the IC50 in assay [1] worked out at 55 nM.

As for `CCc1cc(NCc2nc3c(Cl)ccc(Cl)c3o2)c(O)nc1C` [L-697661], the IC95 in assay [3] stood at 100 nM; in assay [2], 50 nM. This compound also had an IC50 in assay [1] of 19 nM.

`CCc1cc(NCc2cc3ccccc3o2)c(O)nc1C` yielded an IC50 in assay [1] of 235 nM.

`CCc1cc(NCc2nc3ccccc3s2)c(O)nc1C` came in with an IC50 in assay [1] of 350 nM.

Compound `CCc1cc(NCc2nc3c(C)cccc3o2)c(O)nc1C` displayed an IC50 in assay [1] of 125 nM.

In the case of `CC(C)=CCN1Cc2cccc3[nH]c(=S)n(c23)C[C@@H]1C`, the IC95 in assay [2] came to 200 nM.

In the case of `CCc1cc(NCc2nc3c(C)ccc(C)c3o2)c(O)nc1C`, the IC95 in assay [3] turned out to be 150 nM; in assay [2], 50 nM. The same compound yielded an IC50 in assay [1] of 20 nM.

In assay [1], `CCc1cc(NCc2nc3ccccc3o2)c(O)nc1C` came in with a 50% inhibitory concentration (IC50) of 210 nM.

With `CCc1cc(CCc2nc3ccccc3o2)c(O)nc1C`, the IC95 in assay [3] worked out at 200 nM; in assay [2], 100 nM. Moreover, half-maximal inhibition in assay [1] (IC50) required 22 nM.

Turning to `CCc1cc(CCc2nc3c(Cl)ccc(Cl)c3o2)c(O)nc1C`, the IC95 in assay [2] was 100 nM. This compound also displayed an IC50 in assay [1] of 9.6 nM.

On to `CCc1cc(NCc2ccc3ccccc3c2)c(=O)[nH]c1C`, for which, in assay [1], the IC50 turned out to be 440 nM.

For `CCc1cc(NCc2nc3ccccc3[nH]2)c(O)nc1C`, in assay [1], the IC50 was determined as 6400 nM.
